ChEMBL document CHEMBL1147069, “Gambogic amide, a selective agonist for TrkA receptor that possesses robust neurotrophic activity, prevents neuronal cell death” (Proc Natl Acad Sci U S A, 2007)
The source made the active and inactive calls. The rule behind the calls is not given here.

What was measured:
TrkB-stable [1] = experiment: Induction of MAPK signaling activation in TrkB-stable cells; type: cell-based
T17 [2] = experiment: Induction of MAPK phosphorylation in mouse T17 cells
TrkB-stable [3] = experiment: Induction of PI3K signaling activation in TrkB-stable cells; type: cell-based
[4] = target: High affinity nerve growth factor receptor (Rattus norvegicus) (UniProt P35739); experiment: Induction of Akt phosphorylation in rat primary hippocampal neurons; type: tissue-based; conditions: Hippocampus
Chain of High affinity nerve growth factor receptor (Rattus norvegicus) (P35739 whole entry): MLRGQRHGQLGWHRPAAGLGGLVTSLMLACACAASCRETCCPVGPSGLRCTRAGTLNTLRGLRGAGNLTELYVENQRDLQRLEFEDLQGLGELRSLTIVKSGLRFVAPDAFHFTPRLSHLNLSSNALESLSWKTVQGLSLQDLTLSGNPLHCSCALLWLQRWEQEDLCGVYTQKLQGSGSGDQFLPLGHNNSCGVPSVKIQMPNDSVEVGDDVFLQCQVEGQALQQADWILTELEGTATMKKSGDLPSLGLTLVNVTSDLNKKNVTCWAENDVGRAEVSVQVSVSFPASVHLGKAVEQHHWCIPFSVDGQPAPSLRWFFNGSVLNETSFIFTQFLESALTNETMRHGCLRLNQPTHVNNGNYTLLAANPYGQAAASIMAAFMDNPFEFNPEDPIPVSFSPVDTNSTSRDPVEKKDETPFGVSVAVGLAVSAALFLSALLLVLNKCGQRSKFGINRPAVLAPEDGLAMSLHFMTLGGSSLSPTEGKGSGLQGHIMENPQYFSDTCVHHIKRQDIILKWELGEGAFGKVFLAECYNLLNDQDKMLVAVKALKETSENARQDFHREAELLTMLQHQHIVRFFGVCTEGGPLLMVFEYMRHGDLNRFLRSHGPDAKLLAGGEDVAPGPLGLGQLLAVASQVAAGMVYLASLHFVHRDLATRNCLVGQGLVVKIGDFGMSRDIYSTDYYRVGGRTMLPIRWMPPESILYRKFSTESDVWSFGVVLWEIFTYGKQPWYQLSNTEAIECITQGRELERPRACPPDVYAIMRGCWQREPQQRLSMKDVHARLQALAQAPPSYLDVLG
In short: (§1)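 Hippocampal neurons were given 0.5 μM compound for 5–180 min (time course), or a dose range for 30 min, with 50 ng/ml NGF for comparison. Akt phosphorylation was detected by immunoblotting with phospho-Akt (473/308) antibodies.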

[5] = target: High affinity nerve growth factor receptor (Rattus norvegicus) (UniProt P35739); experiment: Induction of TrkA phosphorylation in rat hippocampal neurons at 0.5 uM after 30 mins; type: tissue-based; conditions: Hippocampus
In short: (§2)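 Primary hippocampal neurons were treated with 0.5 μM compounds for 30 min; lysates were immunoblotted with anti-phospho-Trk Y490 antibody. Repeated more than three times.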

T17 [6] = experiment: […] in staurosporine-initiated apoptosis in mouse T17 cells at 0.5 uM
SN56 = experiment: Suppression of staurosporine-initiated apoptosis in mouse SN56 cells at 0.5 uM; type: functional, cell-based
In short: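 Murine SN56 basal forebrain cells and their rat-TrkA stably transfected line T17 (DMEM, 1 mM pyruvate, 10% FBS; T17 with 300 μg/ml G418). Cells were preincubated with 0.5 μM compound, then given 1 μM staurosporine for 9 h. Apoptosis was read with the caspase-3-activated dye MR(DEVD)2 (10 μM, last hour) plus Hoechst counterstain after fixation. Three independent experiments, mean ± SD.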

Rattus norvegicus [7] = experiment: Neuroprotective effect in rat MCAO model assessed as decrease in cerebral blood flow at 2 mg/kg within 5 mins; type: functional, Brain; design: scale not given: the % may be the effect or the level left
In short: (§3)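 Adult male rats underwent 2 h transient MCAO; vehicle or 2 mg/kg was given 5 min before reperfusion onset. Relative cerebral blood flow over ipsilateral parietal cortex was measured by laser-Doppler flowmetry versus preischemic levels. Values are mean ± SD, compared by Student's t test.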

[8] = target: BDNF/NT-3 growth factors receptor (Homo sapiens) (UniProt Q16620); experiment: Binding affinity to recombinant GST-TrkB
Chain of BDNF/NT-3 growth factors receptor (Homo sapiens) (Q16620 32-822 limits assumed): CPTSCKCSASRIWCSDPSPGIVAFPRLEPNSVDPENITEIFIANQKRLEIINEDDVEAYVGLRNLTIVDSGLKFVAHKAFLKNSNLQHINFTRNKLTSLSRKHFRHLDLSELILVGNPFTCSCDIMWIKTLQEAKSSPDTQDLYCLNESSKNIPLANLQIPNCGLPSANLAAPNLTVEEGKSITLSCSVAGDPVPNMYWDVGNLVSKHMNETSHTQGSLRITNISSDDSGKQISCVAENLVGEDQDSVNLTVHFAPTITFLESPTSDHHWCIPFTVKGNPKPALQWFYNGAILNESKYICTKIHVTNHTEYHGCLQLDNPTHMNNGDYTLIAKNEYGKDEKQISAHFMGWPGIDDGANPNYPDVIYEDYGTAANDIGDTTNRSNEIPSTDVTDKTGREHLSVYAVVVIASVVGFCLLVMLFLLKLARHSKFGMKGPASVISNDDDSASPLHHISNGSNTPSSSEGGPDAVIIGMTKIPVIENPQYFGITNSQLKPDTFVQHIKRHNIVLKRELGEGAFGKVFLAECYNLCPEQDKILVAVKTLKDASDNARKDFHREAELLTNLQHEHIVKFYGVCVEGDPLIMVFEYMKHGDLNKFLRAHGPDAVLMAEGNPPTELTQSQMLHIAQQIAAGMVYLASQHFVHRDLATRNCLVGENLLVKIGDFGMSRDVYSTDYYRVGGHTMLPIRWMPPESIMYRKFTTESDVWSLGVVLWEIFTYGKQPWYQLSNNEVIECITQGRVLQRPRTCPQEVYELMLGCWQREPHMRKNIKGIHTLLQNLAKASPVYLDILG
In short: (§4)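 Recombinant GST-TrkA, GST-TrkB or GST-TrkC proteins tested in an in vitro binding assay with the compounds; experiments were repeated more than three times.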

Rattus norvegicus [9] = experiment: Neuroprotective effect in rat MCAO model assessed as increase in cerebral blood flow at 2 mg/kg after 120 mins of filament withdrawal; type: functional, Brain; in short: as §3
[10] = target: NT-3 growth factor receptor (Homo sapiens) (UniProt Q16288); experiment: Binding affinity to recombinant GST-TrkC; in short: as §4
Chain of NT-3 growth factor receptor (Homo sapiens) (Q16288 32-839 limits assumed): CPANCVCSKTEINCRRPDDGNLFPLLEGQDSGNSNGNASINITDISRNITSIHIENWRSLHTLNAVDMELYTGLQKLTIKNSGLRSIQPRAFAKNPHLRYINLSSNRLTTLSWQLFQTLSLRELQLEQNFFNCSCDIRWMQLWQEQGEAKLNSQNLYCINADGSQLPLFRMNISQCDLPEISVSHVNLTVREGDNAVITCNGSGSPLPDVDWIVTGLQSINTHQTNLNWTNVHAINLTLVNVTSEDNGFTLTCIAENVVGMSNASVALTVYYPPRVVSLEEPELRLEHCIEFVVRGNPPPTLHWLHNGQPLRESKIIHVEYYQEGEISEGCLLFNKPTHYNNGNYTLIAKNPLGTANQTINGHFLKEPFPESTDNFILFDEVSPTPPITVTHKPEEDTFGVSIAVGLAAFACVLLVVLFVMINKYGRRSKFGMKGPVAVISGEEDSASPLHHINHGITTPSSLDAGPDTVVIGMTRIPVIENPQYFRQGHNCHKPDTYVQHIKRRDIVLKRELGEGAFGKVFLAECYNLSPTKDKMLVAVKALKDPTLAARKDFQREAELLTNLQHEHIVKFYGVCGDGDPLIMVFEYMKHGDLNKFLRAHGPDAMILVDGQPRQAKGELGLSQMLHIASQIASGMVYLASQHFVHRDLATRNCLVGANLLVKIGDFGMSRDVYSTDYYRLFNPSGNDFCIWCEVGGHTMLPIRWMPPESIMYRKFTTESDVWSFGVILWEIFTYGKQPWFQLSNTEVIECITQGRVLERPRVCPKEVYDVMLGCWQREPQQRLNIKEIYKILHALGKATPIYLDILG

PC-12 [11] = experiment: Induction of neurite outgrowth in rat PC12 cells at 0.5 uM after 5 days; type: functional, cell-based
In short: (§5)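 PC12 cells were seeded at 1 × 10^4 per well on poly-L-lysine and grown 24 h, then treated with compounds (0.5 μM, or 10–50 nM in dose series) or NGF for 5 days, with medium replenished every other day. Neurites were counted as processes longer than two cell bodies. Three independent experiments.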

[12] = Suppression of staurosporine-initiated apoptosis in mouse T17 cells at 0.5 uM
[13] = target: High affinity nerve growth factor receptor (Homo sapiens) (UniProt P04629); experiment: Binding affinity to recombinant GST-TrkA; in short: as §4
Chain of High affinity nerve growth factor receptor (Homo sapiens) (P04629 33-796 limits assumed): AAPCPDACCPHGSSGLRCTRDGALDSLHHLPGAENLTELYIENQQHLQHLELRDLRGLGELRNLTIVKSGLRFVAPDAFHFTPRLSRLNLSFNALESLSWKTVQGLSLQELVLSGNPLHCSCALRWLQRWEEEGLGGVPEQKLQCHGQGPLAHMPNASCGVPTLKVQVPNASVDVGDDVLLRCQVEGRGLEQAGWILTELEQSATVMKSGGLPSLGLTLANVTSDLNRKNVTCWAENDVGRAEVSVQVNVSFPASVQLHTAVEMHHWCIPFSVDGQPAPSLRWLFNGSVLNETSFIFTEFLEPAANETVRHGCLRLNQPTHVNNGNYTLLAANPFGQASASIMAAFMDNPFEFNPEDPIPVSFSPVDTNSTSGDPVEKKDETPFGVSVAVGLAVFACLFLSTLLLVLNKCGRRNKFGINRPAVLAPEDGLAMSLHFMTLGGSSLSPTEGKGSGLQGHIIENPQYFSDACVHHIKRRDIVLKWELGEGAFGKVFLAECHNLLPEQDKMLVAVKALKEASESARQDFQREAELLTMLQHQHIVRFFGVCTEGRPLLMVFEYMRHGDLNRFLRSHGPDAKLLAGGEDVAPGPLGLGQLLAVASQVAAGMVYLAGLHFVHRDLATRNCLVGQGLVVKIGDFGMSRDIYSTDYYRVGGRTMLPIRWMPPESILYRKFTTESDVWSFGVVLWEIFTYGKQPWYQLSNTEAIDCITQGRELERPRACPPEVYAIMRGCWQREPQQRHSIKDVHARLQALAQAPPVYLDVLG

[14] = target: High affinity nerve growth factor receptor (Homo sapiens) (UniProt P04629); experiment: Stimulation of TrkA dimerization co-transfected in HEK293 cells at 0.5 uM after 30 mins by immunoblotting analysis in presence of green fluorescent protein; type: cell-based
In short: (§6)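 HEK293 cells were cotransfected with GFP-TrkA plus HA-TrkA or HA-TrkB, then treated with 0.5 μM compound for 30 min. GFP-TrkA was immunoprecipitated with anti-GFP and coprecipitated receptor detected by anti-HA immunoblot.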

[15] = target: Mitogen-activated protein kinase 3 (Homo sapiens) (UniProt P27361); experiment: Induction of ERK1 phosphorylation
Chain of Mitogen-activated protein kinase 3 (Homo sapiens) (P27361 whole entry): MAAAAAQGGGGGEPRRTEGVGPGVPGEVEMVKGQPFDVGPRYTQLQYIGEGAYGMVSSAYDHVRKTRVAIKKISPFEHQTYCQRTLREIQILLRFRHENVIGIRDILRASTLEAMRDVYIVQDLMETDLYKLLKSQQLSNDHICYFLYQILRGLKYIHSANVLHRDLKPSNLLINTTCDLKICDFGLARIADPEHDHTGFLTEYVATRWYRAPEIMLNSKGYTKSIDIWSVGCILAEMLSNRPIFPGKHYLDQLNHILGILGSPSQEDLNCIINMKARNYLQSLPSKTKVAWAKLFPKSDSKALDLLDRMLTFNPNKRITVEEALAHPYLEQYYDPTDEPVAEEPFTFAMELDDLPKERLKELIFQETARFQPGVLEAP

[16] = target: Mitogen-activated protein kinase 1 (Homo sapiens) (UniProt P28482); experiment: Induction of ERK2 phosphorylation
Chain of Mitogen-activated protein kinase 1 (Homo sapiens) (P28482 whole entry): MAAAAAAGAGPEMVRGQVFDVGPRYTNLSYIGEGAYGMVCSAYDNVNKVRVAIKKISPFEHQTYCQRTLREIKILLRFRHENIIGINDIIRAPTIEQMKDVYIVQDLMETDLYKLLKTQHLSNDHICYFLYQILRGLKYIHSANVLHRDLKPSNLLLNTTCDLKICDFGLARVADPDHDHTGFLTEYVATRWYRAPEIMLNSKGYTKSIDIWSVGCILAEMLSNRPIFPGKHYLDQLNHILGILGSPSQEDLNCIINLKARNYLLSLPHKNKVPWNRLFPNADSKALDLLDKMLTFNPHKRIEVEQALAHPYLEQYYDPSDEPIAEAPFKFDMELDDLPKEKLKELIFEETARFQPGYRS

Hippocampal neurone [17] = experiment: Neuroprotective effect in glutamate-induced cell death in rat hippocampal neurons after 30 mins; type: functional, tissue-based; conditions: Hippocampus
In short: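 Primary hippocampal neurons were pretreated with compounds for 30 min, then exposed to 50 μM glutamate for 16 h. Apoptosis was quantified with the MR(DEVD)2 caspase-3 dye; NGF served as positive control. Three independent experiments, mean ± SD.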

Rattus norvegicus [18] = species: Rattus norvegicus; experiment: Reversal of TrkA Y490 phosphorylation in rat hippocampal neurons at 0.5 uM after 30 mins in presence of K252a; type: tissue-based; conditions: Hippocampus
[19] = target: NT-3 growth factor receptor (Homo sapiens) (UniProt Q16288); experiment: Binding affinity to TrkC
[20] = target: Receptor tyrosine-protein kinase erbB-3 (Homo sapiens) (UniProt P21860); experiment: Binding affinity to ErbB3
[21] = target: BDNF/NT-3 growth factors receptor (Homo sapiens) (UniProt Q16620); experiment: Binding affinity to TrkB
[22] = target: Epidermal growth factor receptor (Homo sapiens) (UniProt P00533); experiment: Binding affinity to EGFR
[23] = target: High affinity nerve growth factor receptor (Homo sapiens) (UniProt P04629); experiment: Induction of TrkA tyrosine phosphorylation in transfected HEK293 cells; type: cell-based
[24] = target: RAC-alpha serine/threonine-protein kinase (Mus musculus) (UniProt P31750); experiment: Induction of Akt phosphorylation in mouse T17 cells
Chain of RAC-alpha serine/threonine-protein kinase (Mus musculus) (P31750 whole entry, looked up): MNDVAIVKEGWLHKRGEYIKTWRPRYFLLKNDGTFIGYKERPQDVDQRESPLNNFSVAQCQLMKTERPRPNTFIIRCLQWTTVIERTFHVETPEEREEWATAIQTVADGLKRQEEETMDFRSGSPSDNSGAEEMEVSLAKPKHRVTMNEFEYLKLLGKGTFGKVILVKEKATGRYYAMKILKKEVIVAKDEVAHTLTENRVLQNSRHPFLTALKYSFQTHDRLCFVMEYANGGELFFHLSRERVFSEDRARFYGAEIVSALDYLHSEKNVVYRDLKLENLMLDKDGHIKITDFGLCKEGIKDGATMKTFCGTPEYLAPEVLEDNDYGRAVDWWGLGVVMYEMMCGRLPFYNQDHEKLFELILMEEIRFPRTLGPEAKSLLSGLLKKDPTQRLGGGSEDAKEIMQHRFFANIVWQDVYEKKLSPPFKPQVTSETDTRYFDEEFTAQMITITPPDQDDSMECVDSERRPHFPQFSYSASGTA

Rattus norvegicus [25] = species: Rattus norvegicus; experiment: Induction of TrkA Y751 tyrosine phosphorylation in rat hippocampal neurons at 0.5 uM after 30 mins by immunoblotting staining; type: tissue-based; conditions: Hippocampus
[26] = target: Mitogen-activated protein kinase 1 (Mus musculus) (UniProt P63085); experiment: Induction of ERK2 phosphorylation in mouse T17 cells
[27] = target: Tumor necrosis factor receptor superfamily member 16 (Homo sapiens) (UniProt P08138); experiment: Binding affinity to p75NTR
[28] = target: High affinity nerve growth factor receptor (Homo sapiens) (UniProt P04629); experiment: Binding affinity to TrkA kinase
In short: (§7)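 GFP-tagged TrkA (wild-type or kinase-dead) expressed in transfected HEK293 cells; lysates bound to gambogic amide immobilised on Affi-Gel 102 through an amide bond. For Kd, TrkA-loaded beads were competed with increasing free compound. After extensive washing, bead-bound protein was immunoblotted with anti-GFP and quantitated densitometrically.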

[29] = target: NT-3 growth factor receptor (Homo sapiens) (UniProt Q16288); experiment: Induction of TrkC tyrosine phosphorylation in transfected HEK293 cells; type: cell-based
Hippocampal neurone [30] = experiment: Neuroprotective effect in oxygen-glucose deprivation triggered cell death in rat hippocampal neurons after 30 mins; type: functional, tissue-based; conditions: Hippocampus
In short: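 Primary hippocampal neurons were pretreated with compounds or NGF 30 min before oxygen–glucose deprivation; apoptosis was assayed 3 h later, including a dose titration. Three independent experiments, mean ± SD.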

[31] = target: High affinity nerve growth factor receptor (Homo sapiens) (UniProt P04629); experiment: Binding affinity to TrkA; in short: as §7
[32] = target: BDNF/NT-3 growth factors receptor (Homo sapiens) (UniProt Q16620); experiment: Induction of TrkB tyrosine phosphorylation in transfected HEK293 cells; type: cell-based
[33] = target: High affinity nerve growth factor receptor (Rattus norvegicus) (UniProt P35739); experiment: Induction of TrkA tyrosine phosphorylation in rat hippocampal neurons at 0.5 uM after 30 mins by immunoblotting staining; type: tissue-based; conditions: Hippocampus; in short: as §2
[34] = target: High affinity nerve growth factor receptor (Rattus norvegicus) (UniProt P35739); experiment: Reversal of TrkA phosphorylation in rat hippocampal neurons at 0.5 uM after 30 mins in presence of K252a; type: tissue-based; conditions: Hippocampus
[35] = target: High affinity nerve growth factor receptor (Rattus norvegicus) (UniProt P35739); experiment: Induction of Akt phosphorylation in rat primary hippocampal neurons after 30 mins; type: tissue-based; conditions: Hippocampus; in short: as §1
PC-12 [36] = experiment: Blockade of induction of neurite outgrowth in rat PC12 cells in presence of K252a; type: functional, cell-based
[37] = target: Mitogen-activated protein kinase 3 (Mus musculus) (UniProt Q63844); experiment: Induction of ERK1 phosphorylation in mouse T17 cells
Chain of Mitogen-activated protein kinase 3 (Mus musculus) (Q63844 whole entry, looked up): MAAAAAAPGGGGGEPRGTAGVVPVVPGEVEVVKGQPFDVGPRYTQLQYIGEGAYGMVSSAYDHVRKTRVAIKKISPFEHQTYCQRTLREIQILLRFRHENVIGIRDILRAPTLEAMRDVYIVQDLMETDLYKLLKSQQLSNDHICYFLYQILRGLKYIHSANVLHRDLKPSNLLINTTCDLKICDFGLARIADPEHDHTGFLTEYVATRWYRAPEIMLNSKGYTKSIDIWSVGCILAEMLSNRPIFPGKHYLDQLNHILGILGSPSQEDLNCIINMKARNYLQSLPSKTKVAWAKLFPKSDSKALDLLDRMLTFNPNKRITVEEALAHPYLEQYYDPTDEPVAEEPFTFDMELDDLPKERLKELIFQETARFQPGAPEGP

HEK293 = experiment: Stimulation of TrkA and TrkB dimerization co-transfected in HEK293 cells at 0.5 uM after 30 mins by immunoblotting analysis; type: cell-based; in short: as §6
Mus musculus [38] = experiment: Neuroprotective effect on C57BL/6 mouse hippocampal CA3 region assessed as decrease in kainic acid-induced neuronal cell death at 2 mg/kg, sc after 5 days; type: functional; design: scale not given: the % may be the effect or the level left; conditions: route subcutaneous
In short: (§8)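 C57BL/6 mice were given 2 mg/kg s.c., followed by 25 mg/kg kainic acid. After 5 days, mice were perfused and 5 μm brain sections cut. Hippocampal apoptosis was quantified by TUNEL with DAPI counterstain.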

Rattus norvegicus [39] = species: Rattus norvegicus; experiment: Reversal of TrkA Y751 phosphorylation in rat hippocampal neurons at 0.5 uM after 30 mins in presence of K252a; type: tissue-based; conditions: Hippocampus
[40] = target: High affinity nerve growth factor receptor (Rattus norvegicus) (UniProt P35739); experiment: Induction of Akt phosphorylation in rat primary hippocampal neurons at 0.5 uM; conditions: Hippocampus, TDE = time-dependent effect; in short: as §1
Mus musculus [41] = experiment: Neuroprotective effect on C57BL/6 mouse hippocampal CA1 region assessed as decrease in kainic acid-induced neuronal cell death at 2 mg/kg, sc after 5 days; type: functional; design: scale not given: the % may be the effect or the level left; conditions: route subcutaneous; in short: as §8
PC-12 [42] = experiment: Induction of neurite outgrowth in rat PC12 cells; type: functional, cell-based; in short: as §5

CC(C)CCC[C@]1(C)C=Cc2c(O)c3c(c(CCC(C)C)c2O1)O[C@]12C(C[C@@H]4CC1C(C)(C)O[C@@]2(CCC(C)C(=O)O)C4O)C3=O (some centres undefined)
Activity (TrkB-stable [1]): Active
Activity (T17 [2]): inactive
Activity (TrkB-stable [3]): Active
Activity [4]: Active
Activity [5]: inactive
Activity (T17 [6]): Active
Activity (SN56): Active

CC(C)=CCC[C@]1(C)C=Cc2c(O)c3c(c(CC=C(C)C)c2O1)O[C@]12C(=C[C@@H]4C[C@H]1C(C)(C)O[C@@]2(C/C=C(/C)C(=O)O)C4=O)C3=O [GAMBOGIC ACID]
Activity (T17 [2]): inactive
Activity [4]: Active
Activity (Rattus norvegicus [7]): 24.41%
Activity [8]: inactive
Activity (Rattus norvegicus [9]): 85.83%
Activity [10]: inactive
Activity (PC-12 [11]): inactive
EC50 [12]: 20 nM
Activity [13]: Active
Activity [5]: inactive
Activity [14]: inactive
Activity [15]: Active
Activity [16]: Active
Activity (SN56): Active
Activity (Hippocampal neurone [17]): Active

CC(=O)Oc1c2c(c(CC=C(C)C)c3c1C(=O)C1=C[C@@H]4CC5C(C)(C)O[C@@](C/C=C(\C)C(=O)O)(C4=O)[C@@]15O3)O[C@](C)(CCC=C(C)C)C=C2
Activity (TrkB-stable [1]): Active
Activity (TrkB-stable [3]): Active
Activity [5]: inactive
Activity (SN56): Active

COC(=O)/C(C)=C\C[C@@]12OC(C)(C)C3C[C@@H](C=C4C(=O)c5c(OC)c6c(c(CC=C(C)C)c5O[C@]431)O[C@](C)(CCC=C(C)C)C=C6)C2=O
Activity (TrkB-stable [1]): Active
Activity (TrkB-stable [3]): Active
Activity (PC-12 [11]): inactive
EC50 [12]: 120 nM
Activity [5]: inactive
Activity (SN56): Active

CC(C)=CCC[C@]1(C)C=Cc2c(O)c3c(c(CC=C(C)C)c2O1)O[C@]12C(C[C@@H]4CC1C(C)(C)O[C@@]2(C/C=C(/C)C(=O)O)C4O)C3=O (some centres undefined)
Activity (TrkB-stable [1]): Active
Activity (T17 [2]): inactive
Activity (TrkB-stable [3]): Active
Activity [5]: inactive
Activity (SN56): Active

CC(C)=CCC[C@]1(C)C=Cc2c(O)c3c(c(CC=C(C)C)c2O1)O[C@]12C(=C[C@@H]4CC1C(C)(C)O[C@@]2(C/C=C(/C)C(N)=O)C4=O)C3=O [GAMBOGIC AMIDE]
Activity (Rattus norvegicus [18]): Active
Activity (TrkB-stable [1]): Active
Activity [19]: inactive
Activity [20]: inactive
Activity [21]: inactive
Activity [22]: inactive
Activity (TrkB-stable [3]): Active
Activity [23]: Active
Activity [24]: Active
Activity (Rattus norvegicus [25]): Active
Activity [26]: Active
Activity [27]: inactive
Activity [28]: Active
Activity [29]: Active
Activity (Hippocampal neurone [30]): Dose-dependent effect
Activity [31]: Active
Activity [32]: Active
Activity [33]: Active
Activity [34]: Active
Activity [35]: Dose-dependent effect
Activity (PC-12 [36]): Active
Activity [37]: Active
Activity (PC-12 [11]): Active
EC50 [12]: 5 nM
Activity [5]: Active
Activity [14]: Active
Activity [15]: Active
Activity (HEK293): inactive
Activity (Mus musculus [38]): 1.8%
Activity (Rattus norvegicus [39]): Active
Activity [40]: tde
Activity [16]: Active
Activity (Mus musculus [41]): 6.3%
Activity (SN56): Active
Activity (Hippocampal neurone [17]): Active
Activity (PC-12 [42]): Dose-dependent effect

CC(C)=CCC[C@]1(C)C=Cc2c(O)c3c(c(CC=C(C)C)c2O1)O[C@]12C(=C[C@@H]4CC1C(C)(C)O[C@@]2(C/C=C(/C)C(=O)O)C4O)C3=O (some centres undefined)
Activity (TrkB-stable [1]): Active
Activity (TrkB-stable [3]): Active
Activity (PC-12 [11]): Active
EC50 [12]: 200 nM
Activity [5]: inactive
Activity (SN56): Active
